Results taken from ChEMBL document CHEMBL5370602, “Structure-Based Design of a Lead Compound Derived from Natural Schweinfurthins with Antitumor Properties That Target Oxysterol-Binding Protein” (J Med Chem, 2023).
The source made the active and inactive calls. No cut-off for these calls is given here.

Key:
[1] = biological target: T1, Oxysterol-binding protein 1 (Homo sapiens) (UniProt P22059); assay: Inhibition of human OSBP in human hTERT-RPE1 cells assessed as increase in OSBP recruitment at TGN and measured after 4 hrs by confocal microscopy; type: cell-based
T1 sequence (whole entry): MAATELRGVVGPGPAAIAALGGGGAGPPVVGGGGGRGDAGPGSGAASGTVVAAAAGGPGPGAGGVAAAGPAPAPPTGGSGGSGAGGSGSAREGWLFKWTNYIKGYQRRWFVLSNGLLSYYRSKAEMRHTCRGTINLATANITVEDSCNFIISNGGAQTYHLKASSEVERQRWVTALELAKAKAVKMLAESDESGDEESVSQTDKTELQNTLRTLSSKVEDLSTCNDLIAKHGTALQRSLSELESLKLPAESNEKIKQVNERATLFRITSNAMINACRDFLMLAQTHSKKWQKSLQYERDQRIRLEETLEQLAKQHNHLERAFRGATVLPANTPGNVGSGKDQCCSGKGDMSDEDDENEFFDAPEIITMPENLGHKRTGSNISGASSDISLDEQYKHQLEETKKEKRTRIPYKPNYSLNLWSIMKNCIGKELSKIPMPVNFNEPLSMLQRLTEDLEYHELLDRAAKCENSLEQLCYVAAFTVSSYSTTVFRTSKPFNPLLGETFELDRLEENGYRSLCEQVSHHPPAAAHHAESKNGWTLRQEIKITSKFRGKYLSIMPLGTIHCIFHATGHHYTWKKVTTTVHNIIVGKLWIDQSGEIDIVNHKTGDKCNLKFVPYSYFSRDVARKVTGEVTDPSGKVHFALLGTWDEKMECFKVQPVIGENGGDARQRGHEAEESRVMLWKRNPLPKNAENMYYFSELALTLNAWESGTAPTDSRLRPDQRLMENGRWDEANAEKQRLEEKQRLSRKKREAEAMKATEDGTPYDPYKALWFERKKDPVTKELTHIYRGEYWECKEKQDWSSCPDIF

[2] = Antitumor activity in high alert medicated patient derived human GBM1 cells xenografted in immunodeficient nude mouse model assessed as T/C ratio at 20 mg/kg,ip QD cotreatment with Temozolomide at 42 mg/kg,po QD and measured after 11 days; type: functional; conditions: time 11 day
Method in brief: (§1)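 Female athymic nude mice bearing subcutaneous GBM1-HAM PDX fragments (20 mm³); treatment began day 11 post-implant at tumour volumes 75-196 mm³, 10 per group. Compound i.p. daily in cyclodextrin vehicle (17 days alone, 27 days in combination); temozolomide 42 mg/kg p.o. daily for 5 days in PBS/glucose/Tween 80. Calliper volumes three times weekly; body weight and clinical signs monitored.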

[3] = Prodrug conversion in Swiss mouse plasma assessed as half life of (2R,4aR,9aR)-7-((E)-2-(5-hydroxy-2,2-dimethylchroman-7-yl)vinyl)-1,1,4a-trimethyl-2,3,4,4a,9,9a-hexahydro-1H-xanthene-2,5-diol metabolite at 20 mg/kg, IP and measured upto 6 hrs by LC-MS/MS analysis; type: ADME, organism-based; conditions: in vivo
Method in brief: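 Male Swiss mice (5-6 weeks, 3 per dose) given a single i.p. dose of prodrug, 2.5 mg/mL in 15% hydroxypropyl-β-cyclodextrin in 65 mM phosphate pH 7.4. Retro-orbital blood taken at 5, 15, 30 min and 1, 3, 6 h; plasma acetonitrile-precipitated. Parent and metabolite quantified by LC-MS/MS with a 1-2,000 ng/mL calibration.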

[4] = Permeability across blood brain barrier in Swiss mouse assessed as brain to plasma ratio of (2R,4aR,9aR)-7-((E)-2-(5-hydroxy-2,2-dimethylchroman-7-yl)vinyl)-1,1,4a-trimethyl-2,3,4,4a,9,9a-hexahydro-1H-xanthene-2,5-diol metabolite at 15 mg/kg, ip and measured after 1.5 hrs by LC-MS/MS analysis; type: ADME, organism-based
Method in brief: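 Nine male Swiss mice given 15 mg/kg prodrug i.p. (4 mg/mL in cyclodextrin vehicle). Blood taken from three mice at each of 0.25, 0.75 and 1.5 h; animals then saline-perfused transcardially under isoflurane. Plasma and brain homogenate (1:1 water) acetonitrile-precipitated and analyzed by LC-MS/MS.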

[5] = biological target: mTORC2 (Homo sapiens) (UniProt P42345+Q6R327+Q9BVC4+Q9BPZ7); assay: Inhibition of mTORC2 signalling in human U-87 MG cells assessed as decrease in AKT phosphorylation at S473 residue at 0.05 to 1 uM incubated for 48 hrs by Western blot analysis; type: cell-based
Method in brief: (§2)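 U-87 MG cells cultured two days, then exposed 48 h to increasing doses. Lysed in RIPA with protease inhibitors; 5 µg protein run on 4-20% SDS gels and transferred to PVDF. Probed for phospho/total AKT, S6, S6K, P62 and LC3, detected by ECL. Band intensities normalized to β-actin.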

[6] = Metabolic stability in mouse liver microsomes assessed as compound remaining at 2.5 uM and measured after 45 mins in presence of NADPH by LC-MS/MS analysis; type: ADME, Microsome; conditions: read-out: Stability
[7] = biological target: T2, mTORC1 (Homo sapiens) (UniProt P42345+Q8N122+Q9BVC4); assay: Inhibition of mTORC1 signalling in human U-87 MG cells assessed as decrease in S6 phosphorylation at S240/244 residue at 0.05 to 1 uM incubated for 48 hrs by Western blot analysis; type: cell-based; method in brief: as §2
[8] = Toxicity in immunodeficient nude mouse model xenografted with high alert medicated patient derived human GBM1 cells assessed as body weight change at 50 mg/kg,ip QD for 27 days cotreatment with Temozolomide at 42 mg/kg,po QD for 5 days; type: organism-based; conditions: in vivo, 648 h, time 27 day; method in brief: as §1
[9] = Antitumor activity in high alert medicated patient derived human GBM1 cells xenografted in immunodeficient nude mouse model assessed as T/C ratio at 50 mg/kg,ip QD and measured after 9 to 11 days; type: functional; conditions: time 9-11 day; method in brief: as §1
[10] = biological target: T1, Oxysterol-binding protein 1 (Homo sapiens); assay: Inhibition of human OSBP in human hTERT-RPE1 cells assessed as increase in OSBP recruitment at TGN and measured after 10 mins by confocal microscopy; type: cell-based
[11] = Toxicity in immunodeficient mouse assessed as clinical symptoms at 100 mg/kg,ip QD for 5 days; type: organism-based; conditions: in vivo, 120 h, time 5 day
[12] = test system: U-87 MG; assay: Induction of autophagy in human U-87 MG cells assessed as decrease in LC3I expression at 0.05 to 1 uM incubated for 48 hrs by Western blot analysis; type: functional, cell-based; conditions: U-87MG ATCC; method in brief: as §2
[13] = biological target: T2, mTORC1 (Homo sapiens); assay: Inhibition of mTORC1 signalling in human U-87 MG cells assessed as decrease in S6K phosphorylation at T389 residue at 0.05 to 1 uM incubated for 48 hrs by Western blot analysis; type: cell-based; method in brief: as §2
[14] = Antitumor activity in high alert medicated patient derived human GBM1 cells xenografted in immunodeficient nude mouse model assessed as T/C ratio at 50 mg/kg,ip QD cotreatment with Temozolomide at 42 mg/kg,po QD and measured from 9 to 11 days; type: functional; conditions: time 9-11 day; method in brief: as §1
[15] = Toxicity in immunodeficient nude mouse model xenografted with high alert medicated patient derived human GBM1 cells assessed as body weight change at 50 mg/kg,ip QD for 17 days; type: organism-based; conditions: in vivo, 408 h, time 17 day; method in brief: as §1

inhibition [1]: inactive | t1/2 [3]: 2 h | BPR [4]: 1.74 | inhibition [5]: Dose-Dependent Effect | remaining at 0.75 h, 2.5 µM [6]: 5.3% | inhibition [7]: Dose-Dependent Effect | inhibition [10]: Active | inhibition [13]: Dose-Dependent Effect
SMILES: CC1(C)CCc2c(O)cc(/C=C/c3cc(O)c4c(c3)C[C@@H]3C(C)(C)[C@H](OC=O)CC[C@@]3(C)O4)cc2O1
T/C [2]: 49.91% | Activity [8]: Non-Toxic | T/C [9]: 70.05% | Activity [11]: Non-Toxic | Activity [12]: Dose-Dependent Effect | T/C [14]: 41.43% | Activity [15]: Non-Toxic
